Reference: ChEMBL document CHEMBL1212742 (2010)
Converted amounts (≈) assume the structure as drawn.

Tests used:
Format in all cases: functional
[1] = system: Mycobacterium tuberculosis; assay: Antimicrobial activity against Mycobacterium tuberculosis NJT210CGG harboring embB497 CAG-CGG(Gln-Arg) mutation in embB gene after 4 weeks
Procedure, shortened: (§1)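 Isogenic embB mutants made by allelic exchange in strain 210. PCR-built fragments carried the codon of interest; double-crossover colonies were screened by molecular beacon assay and confirmed by direct embB sequencing. MICs of EMB, INH and RIF were determined by radiometric Bactec 460TB and 7H10 agar proportion, alongside parent 210.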

[2] = system: Mycobacterium tuberculosis; assay: Antimicrobial activity against Mycobacterium tuberculosis NJT210GCC harboring embB406 GGC-GCC(Gly-Ala) mutation in embB gene after 4 weeks; procedure, shortened: as §1
[3] = system: Mycobacterium tuberculosis; assay: Antimicrobial activity against Mycobacterium tuberculosis NJT210GAC harboring embB406 GGC-GAC(Gly-Asp) mutation in embB gene after 4 weeks; procedure, shortened: as §1
[4] = system: Mycobacterium tuberculosis; assay: Antimicrobial activity against Mycobacterium tuberculosis NJT210TGC harboring embB406 GGC-TGC(Gly-Cys) mutation in embB gene after 4 weeks; procedure, shortened: as §1
[5] = system: Mycobacterium tuberculosis; assay: Antimicrobial activity against Mycobacterium tuberculosis NJT210TCC harboring embB406 GGC-TCC(Gly-Ser) mutation in embB gene after 4 weeks; procedure, shortened: as §1
[6] = system: Mycobacterium tuberculosis; assay: Antimicrobial activity against Mycobacterium tuberculosis 8C7 harboring embB445 CAG-CGG(Gln-Arg) mutation in embCAB gene after 4 weeks by 7H agar proportion method
Procedure, shortened: (§2)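 EMB MIC by 7H10 agar proportion for clones selected from M. tuberculosis strain 210. About 10^9 cells from liquid culture (OD600 ~1.5, resuspended in 7H9) were plated on 7H10 with EMB at 8, 16 or 32 µg/ml final, incubated 37°C for 4 weeks. Colonies were subcultured in EMB-free 7H9 before testing, and embCAB was genotyped.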

[7] = system: Mycobacterium tuberculosis; assay: Antimicrobial activity against Mycobacterium tuberculosis 8C5 harboring embC13 CGG-CTG(Arg-Leu) mutation in embCAB gene after 4 weeks by Bactec 460TB method
Procedure, shortened: (§3)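 EMB MIC by radiometric Bactec 460TB liquid method for clones from strain 210. The clones were selected on 7H10 containing 8, 16 or 32 µg/ml EMB final (~10^9 cells plated, 37°C, 4 weeks), then subcultured in 7H9 without EMB before MIC testing. embCAB was genotyped.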

[8] = system: Mycobacterium tuberculosis; assay: Antimicrobial activity against Mycobacterium tuberculosis 8C5 harboring embC13 CGG-CTG(Arg-Leu) mutation in embCAB gene after 4 weeks by 7H agar proportion method; procedure, shortened: as §2
[9] = system: Mycobacterium tuberculosis; assay: Antimicrobial activity against Mycobacterium tuberculosis 8C7 harboring embB445 CAG-CGG(Gln-Arg) mutation in embCAB gene after 4 weeks by Bactec 460TB method; procedure, shortened: as §3
[10] = system: Mycobacterium tuberculosis; assay: Antimicrobial activity against Mycobacterium tuberculosis 16C7 harboring embB445 CAG-CGG(Gln-Arg) mutation in embCAB gene after 4 weeks by Bactec 460TB method; procedure, shortened: as §3
[11] = system: Mycobacterium tuberculosis; assay: Antimicrobial activity against Mycobacterium tuberculosis 16C9 harboring embB497 CAG-CGG(Gln-Arg) mutation in embCAB gene after 4 weeks by Bactec 460TB method; procedure, shortened: as §3
[12] = system: Mycobacterium tuberculosis; assay: Antimicrobial activity against Mycobacterium tuberculosis 16C11 harboring embB397 CCG-TCG(Pro-Ser) mutation in embCAB gene after 4 weeks by 7H agar proportion method; procedure, shortened: as §2
[13] = system: Mycobacterium tuberculosis; assay: Antimicrobial activity against Mycobacterium tuberculosis 16C11 harboring embB397 CCG-TCG(Pro-Ser) mutation in embCAB gene after 4 weeks by Bactec 460TB method; procedure, shortened: as §3
[14] = system: Mycobacterium tuberculosis; assay: Antimicrobial activity against Mycobacterium tuberculosis 16C14 harboring embB445 CAG-CGG(Gln-Arg) mutation in embCAB gene after 4 weeks by 7H agar proportion method; procedure, shortened: as §2
[15] = system: Mycobacterium tuberculosis; assay: Antimicrobial activity against Mycobacterium tuberculosis 16C14 harboring embB445 CAG-CGG(Gln-Arg) mutation in embCAB gene after 4 weeks by Bactec 460TB method; procedure, shortened: as §3
[16] = system: Mycobacterium tuberculosis; assay: Antimicrobial activity against Mycobacterium tuberculosis 16C15 harboring embB497 CAG-CGG(Gln-Arg) mutation in embCAB gene after 4 weeks by Bactec 460TB method; procedure, shortened: as §3
[17] = system: Mycobacterium tuberculosis; assay: Antimicrobial activity against Mycobacterium tuberculosis 16C16 harboring embB1024 GAC-AAC(Asp-Asn) mutation in embCAB gene after 4 weeks by 7H agar proportion method; procedure, shortened: as §2
[18] = system: Mycobacterium tuberculosis; assay: Antimicrobial activity against Mycobacterium tuberculosis 16C16 harboring embB1024 GAC-AAC(Asp-Asn) mutation in embCAB gene after 4 weeks by Bactec 460TB method; procedure, shortened: as §3
[19] = system: Mycobacterium tuberculosis; assay: Antimicrobial activity against Mycobacterium tuberculosis 32C1 harboring embB445 CAG-CGG(Gln-Arg) mutation in embCAB gene after 4 weeks by 7H agar proportion method; procedure, shortened: as §2
[20] = system: Mycobacterium tuberculosis; assay: Antimicrobial activity against Mycobacterium tuberculosis 32C1 harboring embB445 CAG-CGG(Gln-Arg) mutation in embCAB gene after 4 weeks by Bactec 460TB method; procedure, shortened: as §3
[21] = system: Mycobacterium tuberculosis; assay: Antimicrobial activity against Mycobacterium tuberculosis 32C2 harboring embB497 CAG-CGG(Gln-Arg) mutation in embCAB gene after 4 weeks by Bactec 460TB method; procedure, shortened: as §3
[22] = system: Mycobacterium tuberculosis; assay: Antimicrobial activity against Mycobacterium tuberculosis 32C3 harboring embB497 CAG-CGG(Gln-Arg) mutation in embCAB gene after 4 weeks by Bactec 460TB method; procedure, shortened: as §3
[23] = system: Mycobacterium tuberculosis; assay: Antimicrobial activity against Mycobacterium tuberculosis 32C4 harboring embB497 CAG-CGG(Gln-Arg) mutation in embCAB gene after 4 weeks by Bactec 460TB method
[24] = system: Mycobacterium tuberculosis; assay: Antimicrobial activity against Mycobacterium tuberculosis 32C5 harboring embB324 GGC-CGC(Gly-Arg) mutation in embCAB gene after 4 weeks by 7H agar proportion method; procedure, shortened: as §2
[25] = system: Mycobacterium tuberculosis; assay: Antimicrobial activity against Mycobacterium tuberculosis 32C5 harboring embB324 GGC-CGC(Gly-Arg) mutation in embCAB gene after 4 weeks by Bactec 460TB method; procedure, shortened: as §3
[26] = system: Mycobacterium tuberculosis; assay: Antimicrobial activity against Mycobacterium tuberculosis harboring mutation in embB306 gene after 4 weeks

Compound NNC(=O)c1ccncc1 [ISONIAZID] has an MIC [1] of 0.05 µg/mL (≈ 0.365 µM), an MIC [2] of 0.05 µg/mL (≈ 0.365 µM) and an MIC [3] of 0.05 µg/mL (≈ 0.365 µM). It also gave an MIC [4] of 0.05 µg/mL (≈ 0.365 µM) and an MIC [5] of 0.05 µg/mL (≈ 0.365 µM).
Work on CC[C@@H](CO)NCCN[C@@H](CC)CO [ETHAMBUTOL] yielded an MIC [6] of 4 µg/mL (≈ 19.6 µM), an MIC [7] of 4 µg/mL (≈ 19.6 µM) and an MIC [8] of 8 µg/mL (≈ 39.2 µM). It also gave an MIC [9] of 2 µg/mL (≈ 9.79 µM), an MIC [10] of 8 µg/mL (≈ 39.2 µM) and an MIC [11] of 12 µg/mL (≈ 58.7 µM). It also gave an MIC [12] of 8 µg/mL (≈ 39.2 µM), an MIC [13] of 5 µg/mL (≈ 24.5 µM) and an MIC [14] of 16 µg/mL (≈ 78.3 µM). For the same compound, the MIC [15] was 8 µg/mL (≈ 39.2 µM), the MIC [16] was 12 µg/mL (≈ 58.7 µM) and the MIC [17] was 8 µg/mL (≈ 39.2 µM). It also gave an MIC [18] of 3 µg/mL (≈ 14.7 µM), an MIC [19] of 6 µg/mL (≈ 29.4 µM) and an MIC [20] of 2 µg/mL (≈ 9.79 µM). The MIC [21] was 12 µg/mL (≈ 58.7 µM), the MIC [22] was 12 µg/mL (≈ 58.7 µM) and the MIC [23] was 4 µg/mL (≈ 19.6 µM). For the same compound, the MIC [24] was 8 µg/mL (≈ 39.2 µM), the MIC [25] was 8 µg/mL (≈ 39.2 µM) and the MIC [1] was 12 µg/mL (≈ 58.7 µM). It also gave an MIC [2] of 7 µg/mL (≈ 34.3 µM), an MIC [3] of 7 µg/mL (≈ 34.3 µM) and an MIC [4] of 7 µg/mL (≈ 34.3 µM). For the same compound, the MIC [5] was 6 µg/mL (≈ 29.4 µM) and the MIC [26] was over 20 µg/mL.
CO[C@H]1/C=C/O[C@@]2(C)Oc3c(C)c(O)c4c(O)c(c(/C=N/N5CCN(C)CC5)c(O)c4c3C2=O)NC(=O)/C(C)=C\C=C\[C@H](C)[C@H](O)[C@@H](C)[C@@H](O)[C@@H](C)[C@H](OC(C)=O)[C@@H]1C [RIFAMPIN] was tested, and the MIC [1] was 0.05 µg/mL (≈ 0.0608 µM), the MIC [2] was 0.05 µg/mL (≈ 0.0608 µM) and the MIC [3] was 0.05 µg/mL (≈ 0.0608 µM). It also gave an MIC [4] of 0.05 µg/mL (≈ 0.0608 µM) and an MIC [5] of 0.05 µg/mL (≈ 0.0608 µM).
